# From ChEMBL document CHEMBL1124252, “Structure-activity relationships in 1,4-benzodioxan-related compounds. Investigation on the role of the dehydrodioxane ring on alpha 1-adrenoreceptor blocking activity” (J Med Chem, 1988)
# Columns and labels:
# [1] = molecular target: T1, Adrenergic receptor alpha-2 (Rattus norvegicus, UniProt P22086+P19328+P22909); experiment: Alpha-2 adrenergic receptor blocking activity against clonidine-induced depression of the twitch response in prostatic portion of rat vas deferens; assay type: tissue-based
# T1 sequence (P22086 whole entry): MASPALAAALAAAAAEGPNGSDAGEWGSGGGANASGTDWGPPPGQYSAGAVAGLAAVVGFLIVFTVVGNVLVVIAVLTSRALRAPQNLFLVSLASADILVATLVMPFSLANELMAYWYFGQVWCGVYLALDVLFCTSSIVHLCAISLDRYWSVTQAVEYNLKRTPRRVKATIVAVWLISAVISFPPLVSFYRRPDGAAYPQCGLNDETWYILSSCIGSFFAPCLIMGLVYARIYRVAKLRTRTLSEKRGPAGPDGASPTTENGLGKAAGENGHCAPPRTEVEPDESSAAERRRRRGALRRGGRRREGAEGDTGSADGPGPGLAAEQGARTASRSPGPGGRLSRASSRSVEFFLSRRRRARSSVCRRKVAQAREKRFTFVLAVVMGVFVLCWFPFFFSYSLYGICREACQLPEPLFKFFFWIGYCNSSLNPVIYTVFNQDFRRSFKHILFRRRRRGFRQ
# T1 sequence (P19328 whole entry): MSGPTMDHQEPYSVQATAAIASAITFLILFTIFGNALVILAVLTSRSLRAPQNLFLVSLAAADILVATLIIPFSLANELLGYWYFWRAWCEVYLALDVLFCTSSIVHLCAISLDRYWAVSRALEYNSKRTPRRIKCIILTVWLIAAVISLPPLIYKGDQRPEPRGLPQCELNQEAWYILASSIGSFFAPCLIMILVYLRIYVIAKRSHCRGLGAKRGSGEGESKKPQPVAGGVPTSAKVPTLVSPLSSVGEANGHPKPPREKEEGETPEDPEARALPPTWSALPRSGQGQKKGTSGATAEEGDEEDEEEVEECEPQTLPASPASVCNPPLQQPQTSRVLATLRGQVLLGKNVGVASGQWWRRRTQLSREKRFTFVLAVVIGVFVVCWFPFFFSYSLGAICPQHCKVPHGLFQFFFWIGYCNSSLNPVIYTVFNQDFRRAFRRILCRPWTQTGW
# T1 sequence (P22909 whole entry): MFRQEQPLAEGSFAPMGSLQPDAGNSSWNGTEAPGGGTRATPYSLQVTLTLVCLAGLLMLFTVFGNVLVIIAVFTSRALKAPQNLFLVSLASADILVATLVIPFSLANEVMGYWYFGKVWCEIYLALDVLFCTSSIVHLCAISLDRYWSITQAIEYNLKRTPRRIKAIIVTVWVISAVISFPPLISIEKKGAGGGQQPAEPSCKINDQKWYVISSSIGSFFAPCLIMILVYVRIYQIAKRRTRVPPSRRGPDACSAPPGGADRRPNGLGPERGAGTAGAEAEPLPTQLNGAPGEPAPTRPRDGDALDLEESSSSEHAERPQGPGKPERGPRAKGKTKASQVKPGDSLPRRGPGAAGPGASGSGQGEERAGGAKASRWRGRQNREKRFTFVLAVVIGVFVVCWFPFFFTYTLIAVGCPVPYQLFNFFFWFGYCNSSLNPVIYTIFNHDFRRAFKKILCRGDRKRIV
# Summary of the method: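 Prostatic halves (12 mm) from male albino rat vas deferens, Krebs with propranolol 1 μM and cocaine 10 μM, 0.5–0.8 g tension, field-stimulated at 0.1 Hz, 3-ms pulses, 10-35 V. After ≥1 h equilibration, cumulative clonidine curves on twitch inhibition before and after 30 min antagonist. Dose ratios taken at 50% twitch inhibition; pA2 via Schild plot, slope constrained to -1.0.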
# [2] = molecular target: T2, Adrenergic receptor alpha-1 (Rattus norvegicus, UniProt P15823+P23944+P43140); experiment: Alpha-1 adrenergic receptor blocking activity against norepinephrine-induced contraction in epididymal portion of rat vas deferens; assay type: tissue-based
# T2 sequence (P15823 whole entry): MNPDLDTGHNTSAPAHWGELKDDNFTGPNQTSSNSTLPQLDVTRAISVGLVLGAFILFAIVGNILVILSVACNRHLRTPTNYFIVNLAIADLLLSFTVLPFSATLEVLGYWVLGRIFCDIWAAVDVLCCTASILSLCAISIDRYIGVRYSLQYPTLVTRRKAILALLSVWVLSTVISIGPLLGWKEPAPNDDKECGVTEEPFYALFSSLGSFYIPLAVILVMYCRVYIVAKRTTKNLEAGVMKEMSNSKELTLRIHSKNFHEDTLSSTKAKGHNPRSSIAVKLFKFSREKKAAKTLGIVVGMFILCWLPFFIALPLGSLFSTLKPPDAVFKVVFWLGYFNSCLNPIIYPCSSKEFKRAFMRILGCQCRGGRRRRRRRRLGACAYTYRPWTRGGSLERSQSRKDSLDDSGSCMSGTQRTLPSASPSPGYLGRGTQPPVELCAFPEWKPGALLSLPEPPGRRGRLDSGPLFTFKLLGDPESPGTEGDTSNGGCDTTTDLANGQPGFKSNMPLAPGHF
# T2 sequence (P23944 whole entry): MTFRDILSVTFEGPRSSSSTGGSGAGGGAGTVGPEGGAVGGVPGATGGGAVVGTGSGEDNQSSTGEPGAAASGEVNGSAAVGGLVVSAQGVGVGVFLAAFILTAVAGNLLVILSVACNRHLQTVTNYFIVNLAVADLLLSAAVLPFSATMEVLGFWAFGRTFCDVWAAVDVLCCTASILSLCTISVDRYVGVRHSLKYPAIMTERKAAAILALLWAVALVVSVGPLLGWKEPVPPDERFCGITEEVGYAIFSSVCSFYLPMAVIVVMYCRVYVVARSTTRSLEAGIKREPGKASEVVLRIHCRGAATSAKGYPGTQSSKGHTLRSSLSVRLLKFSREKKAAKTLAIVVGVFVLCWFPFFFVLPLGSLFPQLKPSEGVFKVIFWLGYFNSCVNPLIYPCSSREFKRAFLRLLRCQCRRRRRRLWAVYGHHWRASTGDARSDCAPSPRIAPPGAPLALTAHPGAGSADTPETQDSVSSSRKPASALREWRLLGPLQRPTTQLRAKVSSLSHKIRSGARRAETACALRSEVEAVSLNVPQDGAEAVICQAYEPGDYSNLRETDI
# T2 sequence (P43140 whole entry): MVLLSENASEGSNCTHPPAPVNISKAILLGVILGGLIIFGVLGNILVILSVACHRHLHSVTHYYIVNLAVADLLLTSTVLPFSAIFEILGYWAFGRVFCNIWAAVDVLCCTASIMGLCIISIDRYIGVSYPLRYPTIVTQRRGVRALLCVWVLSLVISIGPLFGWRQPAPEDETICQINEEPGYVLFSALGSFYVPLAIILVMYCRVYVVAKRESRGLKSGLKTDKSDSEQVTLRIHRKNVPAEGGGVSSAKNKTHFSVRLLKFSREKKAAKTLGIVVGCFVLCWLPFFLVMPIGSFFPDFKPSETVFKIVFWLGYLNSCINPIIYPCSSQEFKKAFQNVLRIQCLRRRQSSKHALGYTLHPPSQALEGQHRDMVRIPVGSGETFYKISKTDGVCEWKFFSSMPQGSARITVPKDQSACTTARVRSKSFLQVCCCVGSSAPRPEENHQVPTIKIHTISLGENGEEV
# Summary of the method: (§1)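 Epididymal halves (14 mm) of vas deferens from male albino rats (175-200 g), Krebs with propranolol 1 μM and cocaine 10 μM, 0.4 g tension. Equilibrated ≥1 h; cumulative norepinephrine curves, first discarded, second control, third after 30 min antagonist. Time-control tissues run in parallel. pA2 from Schild plots constrained to slope -1.0, each concentration tested five times.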
# [3] = molecular target: Adrenergic receptor alpha (Rattus norvegicus) (UniProt P15823+P23944+P43140+P22086+P19328+P22909); experiment: The alpha-1/alpha-2 selectivity ratio is the antilog of the difference between pA2 values at alpha-1 and alpha-2 adrenoceptors
# [4] = molecular target: T2, Adrenergic receptor alpha-1; experiment: Alpha-1-Adrenoceptor blocking activity against norepinephrine-induced contraction in epididymal portion of rat vas deferens; assay type: functional, tissue-based; summary of the method: as §1
pA2 [1],pA2 [2],Selectivity [3],pA2 [4],Structure (SMILES)
6.53,8.89,229,–,COc1cccc(OC)c1OCCNC[C@@H]1CSc2ccccc2C1=O
6.28,7.97,49,–,COc1cccc(OC)c1OCCNC[C@@H]1COc2ccccc2C1
6.1,7.22,13,–,COc1cccc(OC)c1OCCNC[C@@H]1COc2ccccc2[C@@H]1O
6.63,9.24,407,–,COc1cccc(OC)c1OCCNCC1COc2ccccc2O1 (stereo not given)
6.09,7.94,71,–,COc1cccc(OC)c1OCCNC[C@@H]1COc2ccccc2S1
6.24,7.54,20,–,COc1cccc(OC)c1OCCNC[C@@H]1C[S@+]([O-])c2ccccc2O1 (relative stereo)
6.41,7.33,8,–,COc1cccc(OC)c1OCCNCc1cccc2ccccc12
5.8,–,6,6.6,COc1cccc(OC)c1OCCNC[C@@H]1CS(=O)(=O)c2ccccc2O1
6.52,8.93,257,–,COc1cccc(OC)c1OCCNC[C@@H]1COc2ccccc2C1=O
6.15,9.05,469,–,COc1cccc(OC)c1OCCNC[C@@H]1CSc2ccccc2O1
7.05,–,141,9.2,COc1cccc(OC)c1OCCNC[C@@H]1CCc2ccccc2O1
6.4,7.75,22,–,COc1cccc(OC)c1OCCNCc1ccc2ccccc2c1
6.24,7.71,30,–,COc1cccc(OC)c1OCCNC[C@@H]1C[S@@+]([O-])c2ccccc2O1 (relative stereo)
6.04,–,4,6.6,COc1cccc(OC)c1OCCNCc1cc2ccccc2[nH]1
6.09,7.33,17,–,COc1cccc(OC)c1OCCNC[C@@H]1COc2ccccc2[C@H]1O
